Screening results: PubChem, several laboratories
CHOP UPR activ – activators of apoptotic arm of unfolded protein response (CHOP) | CHO-CHOP luciferase reporter, UPR activation, luminescence; percent of tunicamycin response over DMSO baseline | activation, % at 10 µM | 0.34% of 330,000 active | AID 449763;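 active = at 10 µM dose, activation of 40% or more, normalized to positive control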;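 note: 100% = tunicamycin at 10 µg/mL and 0% = DMSO alone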
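Assay system: CHO-CHOP cells, stable luciferase reporter of PERK-eIF2a-CHOP signalling / Buffer or medium: F12 plus 10% serum / Compound dosing: one dose, 10 µM in 0.5% DMSO / Times: 6 h compound treatment, 37 °C / Technique: luciferase luminescence / Read-out: % reporter activation, DMSO baseline versus tunicamycin full activation / Benchmarks: tunicamycin and DMSO controls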
T cruzi inh – T. cruzi replication inhibition; 1.4% of 300,000 active; T. cruzi beta-gal in NIH3T3, luminescence, 90 h; inhibition, % (no concentration beside the values);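 active = mean inhibition across valid replicates above about 55%, limit read from the data; inconclusive = mean below that limit but half or more replicates reach it; inactive = mean below it, under half of replicates reach it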;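 note: signal also drops with host cell toxicity which is not excluded here; 0% = plate median of DMSO wells and 100% = zero luminescence signal; higher percent means less beta-gal luminescence so fewer parasites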
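Assay system: NIH/3T3 fibroblasts plus reporter T. cruzi. Amount: NIH/3T3 cells, 5,000 per well. Buffer or medium: DMEM, 2% fetal bovine serum. Doses: compound pinned at 50 nL/well, DMSO. Schedule: ≥90 h infection period, 3 h prior cell attachment. Signal: luminescent β-galactosidase signal after 60 min lysis. Read-out: parasite load inhibition, %.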
CSC inhib – cancer stem cell inhibition; inhibition, % at 7.5 µM; 1.1% of 300,000 active; cancer stem cell-like cells viability, luminescence; AID 2717; in the data active = inhibition above about 75%; inconclusive = no clear call, values can overlap the other calls; tested in HMLE shEcad cells
Beta cell apopt – beta cell apoptosis inhibition; INS-1E cytokine-induced death, ATP luminescence, 48 h; percent of positive-control rescue, neutral wells zero; protection from apoptosis, % (test concentration not listed); AID 435005; 0.8% of 300,000 active;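 active = Every replicate reaches about 75%, or at least half do and their mean reaches it too, limit read from the data; inconclusive = At least half of replicates reach the limit but their mean does not; inactive = Under half of replicates reach the limit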;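 note: 0% = cytokine-treated negative control wells and 100% = positive control rescue; higher means more ATP so stronger rescue from cytokine killing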
Mdm2 MdmX PPI – disrupts the human Mdm2-MdmX interaction | O15151+Q00987 | SaOS-2 split-luciferase Mdm2/MdmX complementation, luminescence | inhibition, % at 8 µM | 3% of 330,000 active;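 active = inhibition of at least 50% at 8 µM in the primary screen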
Target sequence (O15151 whole entry, looked up): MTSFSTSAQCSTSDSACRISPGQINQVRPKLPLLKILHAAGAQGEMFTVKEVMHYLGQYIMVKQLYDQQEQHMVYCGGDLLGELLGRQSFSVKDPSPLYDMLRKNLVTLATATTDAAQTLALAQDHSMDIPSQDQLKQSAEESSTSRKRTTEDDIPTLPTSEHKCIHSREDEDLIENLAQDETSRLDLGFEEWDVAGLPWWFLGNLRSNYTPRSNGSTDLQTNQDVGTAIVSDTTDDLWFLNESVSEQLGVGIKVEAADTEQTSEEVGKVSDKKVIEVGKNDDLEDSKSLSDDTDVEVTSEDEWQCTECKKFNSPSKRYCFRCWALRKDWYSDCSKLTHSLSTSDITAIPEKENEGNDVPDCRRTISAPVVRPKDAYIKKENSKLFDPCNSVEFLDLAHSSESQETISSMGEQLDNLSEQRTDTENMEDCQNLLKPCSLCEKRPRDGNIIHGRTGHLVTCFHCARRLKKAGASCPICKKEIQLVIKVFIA
Target sequence (Q00987 whole entry, looked up): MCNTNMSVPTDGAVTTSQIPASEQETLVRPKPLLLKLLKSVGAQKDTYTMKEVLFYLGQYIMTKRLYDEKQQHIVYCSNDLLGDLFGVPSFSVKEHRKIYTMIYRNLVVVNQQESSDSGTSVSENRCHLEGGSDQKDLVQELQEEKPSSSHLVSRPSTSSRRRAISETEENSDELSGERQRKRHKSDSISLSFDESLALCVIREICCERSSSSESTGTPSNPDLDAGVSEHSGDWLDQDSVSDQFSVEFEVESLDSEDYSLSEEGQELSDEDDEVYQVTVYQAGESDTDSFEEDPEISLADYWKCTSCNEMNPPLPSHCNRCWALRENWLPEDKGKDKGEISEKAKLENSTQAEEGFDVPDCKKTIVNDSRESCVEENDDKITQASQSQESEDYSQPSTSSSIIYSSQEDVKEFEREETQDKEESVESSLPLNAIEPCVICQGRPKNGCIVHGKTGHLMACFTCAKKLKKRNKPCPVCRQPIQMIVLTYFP
XBP1 UPR activ – activators of adaptive arm of unfolded protein response (XBP1). activation, % at 20 µM. CHO-XBP1 luciferase reporter, IRE1-XBP1 UPR activation, luminescence; percent of tunicamycin response, DMSO as zero. 0.33% of 330,000 active;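 active = versus positive control, 20 µM dose yields 30% or more activation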;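 note: 100% = tunicamycin at 10 µg/mL and 0% = DMSO only wells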
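Material: IRE1-XBP1 luciferase reporter CHO line / Quantity: one thousand reporter cells per well / Buffer or medium: F12 with 10% serum / Compound: 20 µM single concentration, DMSO 1% / Times: 6 h treatment, 37 °C / Detection: Steady-Glo luciferase glow luminescence, 10 min after reagent addition / Benchmarks: tunicamycin high, DMSO low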
Mdm2-MdmX conf – human Mdm2/MdmX binding inhibition, confirmed; luminescent assay; shares compounds with Mdm2 MdmX PPI; inhibition, % at 8 µM; 55% of 10,000 active; in the data active = inhibition above about 40%
Full FLuc ctr – inhibits full-length luciferase, flagging false Mdm2/MdmX hits. SaOS-2 full-length luciferase counterscreen, luminescence. 77% of 6,200 active. inhibition, % at 8 µM. shares compounds with Mdm2 MdmX PPI. AID 504607;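 active = mean inhibition at 8 µM reaching about 37%, which flags the compound as non-specific, limit read from the data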;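 note: p53-null SaOS-2 cells with luciferase driven by a doxycycline-inducible promoter; compound on cells about two nights before reading with doxycycline added after day one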
Starred values were filed as active, the others as inactive; ? = inconclusive; nt = no result shown. Rows were chosen to be rich in hits. Some 5% of all compounds tested hit in one or more screens of this group.

SMILES	CHOP UPR activ	T cruzi inh	CSC inhib	Beta cell apopt	Mdm2 MdmX PPI	XBP1 UPR activ	Mdm2-MdmX conf	Full FLuc ctr
CCCNc1nc2c(c(=O)[nH]c(=O)n2C)n1Cc1cccc(Br)c1	1	19	16	-3	66*	2	35	nt
CC(=O)N(c1ccccc1Cl)S(=O)(=O)c1ccc(Cl)cc1	-1	-13	-8	2	-7	-4	nt	nt
COc1cc2c(cc1OC)CN(C(=O)Cc1c(F)cccc1Cl)CC2	0	0	-3	2	-15	7	nt	nt
Cc1ccc(C(=O)c2cc([N+](=O)[O-])ccc2N2CCN(C)CC2)cc1	-1	2	61	14	50*	1	60*	55*
COc1cc(OC)c(OC)cc1/C=C/C(=O)c1ccc(NS(=O)(=O)c2ccc(C)cc2)cc1	1	23	43	nt	59*	-2	28	nt
CCC(=NCCc1c(C)[nH]c2ccc(C)cc12)C1=C(O)CC(c2ccccc2)CC1=O (stereo not drawn)	2	12	72	15	67*	8	61*	70*
O=c1[nH]c(CN2CCN(c3ccccc3)CC2)nc2scc(-c3ccccc3)c12	-1	-31	49	-11	72*	-2	73*	54*
COc1cc2c(c(OC)c1OC)-c1ccc(OC)c(=O)cc1[C@@H](NC(C)=O)CC2	-1	22	49	38	73*	9	41*	98*
O=C(NCCCN1CCCC1)c1ccc2c(c1)N(Cc1ccccc1F)C(=O)c1ccccc1S2=O (stereo not drawn)	2	17	12	-7	5	-3	nt	nt
N=c1sc2ccccc2n1-c1ccccc1	9	10	-19	-1	79*	13	62*	57*
Cn1cc(/C=C/C(=O)c2ccccc2)c2ccccc21	-3	13	17	nt	-77	-5	nt	nt
COc1cc2ccccc2cc1C(=O)N/N=C/c1ccc2c(c1)OCO2	1	-22	55	4	51*	1	70*	53*
Cc1cccc(C)c1NC(=S)N=Nc1c(O)n(C)c2ccc(S(=O)(=O)N3CCOCC3)cc12	22	18	29	9	64*	0	30	nt
C=CCn1c(SCc2nc3ccccc3nc2C)nnc1-c1ccoc1C	-2	7	1	-2	-18	-1	nt	nt
Cc1cccc(NC(=O)CCS(=O)(=O)c2cc3c(cc2Cl)NC(=O)CO3)c1	-1	6	-14	-7	11	-6	nt	nt
CN=c1scc(-c2ccccc2Br)n1/N=C/c1ccc[nH]1	-1	29	31	12	60*	-7	69*	143*
O=[N+]([O-])c1cccc(NC(=S)Nc2nc(-c3ccccc3Cl)cs2)c1	12	38	86*	33	96*	0	85*	63*
COCc1cc(=O)[nH]c(Nc2nc3ccc(C)cc3o2)n1	31	59*	nt	80*	78*	-5	8	nt
Cn1c2ccccc2c(=O)c2c(=O)n(C3CCCCCC3)c(C3CCCCC3)nc21	nt	18	nt	nt	nt	nt	nt	nt
Cc1ccc(-n2ncc3c(N4CCN(c5ccccc5)CC4)ncnc32)c(C)c1	-6	19	31	nt	70*	-7	70*	64*
COc1cc(C(=O)N/N=C(\Cc2ncc[nH]2)c2ccccc2)cc(OC)c1OC	11	nt	91*	34	54*	3	50*	24
CC(=O)c1ccccc1NC(=O)COC(=O)Cc1cccc(C(F)(F)F)c1	-1	nt	nt	-7	-21	-1	nt	nt
O=C(CSc1nc(-c2ccco2)cc(C(F)(F)F)n1)Nc1ccc2c(c1)CCC2	3	8	51	0	52*	4	61*	45*
COc1ccc(CNC(=O)CSc2nc3ccccc3n2C(C)=O)cc1	0	-4	-1	-6	-5	2	nt	nt
O=C(Nc1cccc(C(=O)O)c1)/C(=C\c1ccccc1Cl)NC(=O)c1ccco1	-2	-9	8	0	4	-9	nt	nt
SMILES	CHOP UPR activ	T cruzi inh	CSC inhib	Beta cell apopt	Mdm2 MdmX PPI	XBP1 UPR activ	Mdm2-MdmX conf	Full FLuc ctr
CO/N=C/C(=N\Nc1ccc(OC)cc1)C(=O)c1ccc(F)cc1	0	1	26	nt	25	0	nt	nt
CCOCCCNC(=O)c1cc2c(-c3ccc(Cl)cc3)nn(C)c2s1	1	4	14	0	19	-1	nt	nt
O=C(c1cccc(S(=O)(=O)NCc2ccccc2)c1)N1CCN(c2ccccc2)CC1	0	nt	41	0	37	0	nt	nt
CCOC(=O)/C(C#N)=C/c1cc2ccccc2nc1Cl	-1	0	0	1	27	-2	nt	nt
Cc1ccccc1NC(=S)NCc1ccc2c(c1)cc(C)n2C	-2	24	-1	6	68*	1	48*	62*
Cn1cc(C(=O)c2ccc(Cl)cc2Cl)cc1C(=O)N/N=C(\N)COc1ccc(Cl)cc1	2	43	32	21	64*	0	40*	43*
O=C(O)CSc1nc2sc3c(c2c(=O)n1-c1ccccc1)CCC3	-1	0	-10	-2	9	-2	nt	nt
CN(C)c1cccc(NC(=O)c2ccco2)c1	2	-6	-3	3	7	2	nt	nt
Cc1ccc(Cl)cc1N1CCN(C(=O)c2cc3c(=O)[nH]c4ccccc4c3n2C)CC1	5	49	16	16	71*	7	91*	79*
CN(C)c1ccc(-c2noc(C3CCN(S(=O)(=O)c4cccc(Cl)c4)CC3)n2)cc1	-2	nt	-13	nt	33	-1	nt	nt
CCCOc1c(OC)cccc1C1CC(=O)Nc2cc3c(cc21)OCCO3 (stereo not drawn)	-1	-3	?	2	52*	-4	55*	68*
COc1ccc(NC(=O)c2c(Nc3ccccc3)sc(C(=O)c3ccc(F)cc3)c2N)cc1	24	7	38	104*	62*	4	19	nt
